Measurements taken from publication PMC3224645 (Purinergic Signalling, 2011).

What was measured:
[1] = tested on: N1S1 (rat hepatocellular carcinoma) cells; test: [3H]-thymidine incorporation proliferation assay, N1S1; assay type: cell-based
Method in brief: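 N1S1 rat hepatoma cells, not serum-starved, were assayed in growth medium (RPMI 1640, 10% FBS, 2 mM L-glutamine, penicillin/streptomycin) at 1.5 × 10^4 cells/ml. […] Assays ran 24 h, or 48 h for experiments with EHNA (10 μM). [3H]-thymidine (1 μCi) was pulsed for the last 18 h, then cells were harvested and scintillation-counted.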

[2] = tested on: breast cancer cell lines lacking A3R mRNA; details: concentrations between 10 and 100 μM (500 μM for adenosine); cited from earlier work
hA3R [3] = target: T1, hA3R (Homo sapiens, UniProt P0DMS8); test: cAMP accumulation assay; assay type: cell-based
T1 sequence (P0DMS8 1-318): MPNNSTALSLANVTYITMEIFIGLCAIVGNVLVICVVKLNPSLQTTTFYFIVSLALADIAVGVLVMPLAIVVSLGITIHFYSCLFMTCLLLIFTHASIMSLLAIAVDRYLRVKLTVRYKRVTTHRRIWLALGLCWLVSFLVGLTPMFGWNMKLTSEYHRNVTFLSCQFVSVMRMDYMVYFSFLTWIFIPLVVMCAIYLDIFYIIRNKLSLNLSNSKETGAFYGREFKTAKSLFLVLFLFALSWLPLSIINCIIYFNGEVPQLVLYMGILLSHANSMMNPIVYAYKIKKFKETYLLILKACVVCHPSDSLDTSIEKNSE

[4] = tested on: LNCaP (human prostate carcinoma) cells; test: [3H]-thymidine incorporation proliferation assay, LNCaP; assay type: cell-based; details: for effect on LNCaP proliferation: 24 h
Method in brief: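 LNCaP cells were kept in RPMI 1640 with 10% FBS, then serum-starved for 18 h and assayed as monolayers in RPMI with 1% FBS at 1.5 × 10^4 cells/ml. […] Assays ran 24 h, or 48 h for experiments with EHNA (10 μM). [3H]-thymidine (1 μCi) was added for the last 18 h, then cells were harvested and counted. Three experiments in triplicate.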

[5] = in the first 4 h, mostly in metabolized form; cited from earlier work
rat A3R = target: T2, rat A3R (Rattus norvegicus, UniProt P28647); test: Radioligand binding, [125I]-AB-MECA displacement on RBL-2H3 cell membranes
T2 sequence (P28647 1-320): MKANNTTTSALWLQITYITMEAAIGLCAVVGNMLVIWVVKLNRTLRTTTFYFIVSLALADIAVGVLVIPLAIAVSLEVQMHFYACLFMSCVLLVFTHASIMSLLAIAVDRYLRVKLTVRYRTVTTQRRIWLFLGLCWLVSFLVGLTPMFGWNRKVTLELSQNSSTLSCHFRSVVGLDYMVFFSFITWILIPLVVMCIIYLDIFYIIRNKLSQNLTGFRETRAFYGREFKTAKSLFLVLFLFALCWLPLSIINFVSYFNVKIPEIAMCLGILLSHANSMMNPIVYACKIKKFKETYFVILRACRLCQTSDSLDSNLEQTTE

HL-60 = details: 30 μM, in the presence of MRS1523 (10 μM) or MRS1220 (5 μM); cited from earlier work
MOLT-4 = details: 30 μM, in the presence of MRS1523 (10 μM) or MRS1220 (5 μM); cited from earlier work
[6] = phase I clinical studies; cited from earlier work
LNCaP cells = test: LNCaP proliferation with IPA in the presence of A3R antagonist MRS1523; assay type: cell-based, human
hA3R [7] = target: T1, hA3R; details: cited from earlier work

SMILES: CCCCCC[C@@H]([C@@H](C)O)n1cnc2c(N)ncnc21 (racemic) [EHNA]
- basal growth inhibition of N1S1 cells ([1]; EHNA 10 μM alone, without adenosine): 22%

SMILES: Nc1ncnc2c1ncn2[C@@H]1O[C@H](CO)[C@@H](O)[C@H]1O [1a, Adenosine]
- antiproliferative effect on breast cancer cell lines lacking A3R mRNA [2]: had antiproliferative effects
- effect on N1S1 proliferation ([1]; 25 μM): only a modest effect
- effect on N1S1 proliferation in the presence of EHNA ([1]; adenosine 25 μM + EHNA 10 μM): almost full growth inhibition
- effect of ADA on the agonist's inhibition of cAMP production (hA3R [3]; agonist 10 μM + ADA 0.8 IU/ml): abolished the effect
- inhibition of forskolin-stimulated cAMP production (hA3R [3]; agonist at 10 μM): inhibited cAMP production to a similar extent
- effect on LNCaP proliferation ([4]; 25 μM): no effect
- effect of EHNA on the adenosine effect in LNCaP ([4]; adenosine 25 μM + EHNA 10 μM, data not shown): did not increase the adenosine effect

SMILES: CC(C)=CCNc1ncnc2c1ncn2[C@@H]1O[C@H](CO)[C@@H](O)[C@H]1O [1b, N^6-(2-isopentenyl)-adenosine]
- fraction excreted in urine [5]: more than 50%
- Ki (rat A3R): 4.69 ± 0.2 µM

SMILES: Nc1nc(Cl)nc2c1ncn2[C@@H]1O[C@H](CO)[C@@H](O)[C@H]1O [2-chloro-adenosine]
- antiproliferative effect on breast cancer cell lines lacking A3R mRNA [2]: had antiproliferative effects

SMILES: Nc1ncnc2c1ncn2[C@@H]1O[C@H](CO)C[C@H]1O [3′-deoxyadenosine]
- antiproliferative effect on breast cancer cell lines lacking A3R mRNA [2]: had antiproliferative effects

SMILES: CNC(=O)[C@H]1O[C@@H](n2cnc3c(NCc4cccc(I)c4)nc(Cl)nc32)[C@H](O)[C@@H]1O [Cl-IB-MECA, 2-chloro-N ^6-(3-iodobenzyl)adenosine-5′-N-methylcarboxamide]
- growth of HL-60 (HL-60): inhibited growth
- antiproliferative effect on breast cancer cell lines lacking A3R mRNA [2]: had antiproliferative effects
- growth of MOLT-4 (MOLT-4): inhibited growth
- effect on N1S1 proliferation ([1]; 0.01–10 μM, 24 h): inhibited proliferation
- effect on LNCaP proliferation ([4]; 0.01–10 μM): inhibited proliferation

SMILES: CNC(=O)[C@H]1O[C@@H](n2cnc3c(NCc4cccc(I)c4)ncnc32)[C@H](O)[C@@H]1O [IB-MECA]
- tolerability [6]: tolerated very well
- antiproliferative effect on breast cancer cell lines lacking A3R mRNA [2]: had antiproliferative effects

SMILES: CCCOC(=O)c1c(-c2ccccc2)nc(CC)c(C(=O)SCC)c1CCC [MRS1523]
- blockade of the antiproliferative effect of IPA on LNCaP (LNCaP cells; IPA 1 μM, MRS1523 0.01–1 μM): small, although still significant at higher concentrations
- blockade of the antiproliferative effect of IPA on LNCaP (LNCaP cells; IPA 10 μM, MRS1523 0.01–1 μM): no effect
- blockade of the antiproliferative effect of IPA on LNCaP (LNCaP cells; MRS1523 0.1 and 1 μM, IPA 0.01 and 0.1 μM): prevented the antiproliferative effect
- affinity for the hA3R compared to IPA (hA3R [7]): approximately sixfold higher

SMILES: COc1ccccc1NC(=O)Nc1nc(-c2cccnc2)nc2ccccc12 [VUF5574]
- inhibition by the antagonist of cAMP modulation by adenosine, IPA and Cl-IB-MECA (hA3R [3]; agonists 10 μM, VUF5574 1 μM or 10 μM): largely and significantly inhibited
